# Laboratory results taken from ChEMBL document CHEMBL2157887, “Adamantyl carboxamides and acetamides as potent human 11β-hydroxysteroid dehydrogenase type 1 inhibitors” (Bioorg Med Chem, 2012).
# The source made the active and inactive calls. No cut-off for these calls is given here.
# Experiments:
# [1] = target: T1, 17-beta-hydroxysteroid dehydrogenase type 1 (Homo sapiens) (UniProt P14061); experiment: Inhibition of human 17beta-HSD1 in human T47D cells assessed as conversion of [3H]E1 to [3H]E2 at 10 uM after 30 mins; format: cell-based
# T1 sequence (whole entry): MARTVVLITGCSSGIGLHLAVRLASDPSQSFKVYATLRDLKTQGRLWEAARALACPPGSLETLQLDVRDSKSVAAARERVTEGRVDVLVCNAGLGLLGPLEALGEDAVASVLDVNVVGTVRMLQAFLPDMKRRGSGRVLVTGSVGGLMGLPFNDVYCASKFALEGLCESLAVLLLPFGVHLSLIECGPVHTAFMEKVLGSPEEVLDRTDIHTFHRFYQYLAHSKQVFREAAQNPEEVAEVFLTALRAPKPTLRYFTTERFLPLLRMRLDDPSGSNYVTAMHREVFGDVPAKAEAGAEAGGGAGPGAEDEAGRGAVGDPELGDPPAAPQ
# [2] = target: T2, 11-beta-hydroxysteroid dehydrogenase type 2 (Homo sapiens) (UniProt P80365); experiment: Inhibition of human 11beta-HSD2 expressed in CHO cells assessed as conversion of [3H]cortisol to [3H]cortisone at 10 uM after 2 hrs
# T2 sequence (whole entry): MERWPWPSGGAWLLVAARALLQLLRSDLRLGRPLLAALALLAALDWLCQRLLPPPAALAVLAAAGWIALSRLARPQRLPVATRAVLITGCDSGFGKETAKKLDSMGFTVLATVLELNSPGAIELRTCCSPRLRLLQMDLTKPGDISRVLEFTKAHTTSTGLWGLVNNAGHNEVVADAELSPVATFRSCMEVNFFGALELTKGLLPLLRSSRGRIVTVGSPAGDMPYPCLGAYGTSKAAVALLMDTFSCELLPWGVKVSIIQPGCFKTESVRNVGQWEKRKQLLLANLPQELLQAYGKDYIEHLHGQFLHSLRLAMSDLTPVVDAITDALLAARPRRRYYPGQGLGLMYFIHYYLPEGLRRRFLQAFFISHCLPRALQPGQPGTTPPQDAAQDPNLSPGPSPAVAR
# [3] = Half life in human liver microsomes by HPLC analysis in presence of NADPH; format: ADME, Microsome
# Method in brief: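 Parent compound incubated with human liver microsomes plus NADPH cofactor at 37 °C for 40 min; remaining parent quantified by HPLC to derive T1/2.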
# [4] = target: 11-beta-hydroxysteroid dehydrogenase 1 (Homo sapiens) (UniProt P28845); experiment: Inhibition of human 11beta-HSD1 expressed in HEK293 cells assessed as conversion of [3H]cortisone to [3H]cortisol at 1 uM after 2 hrs by scintillation counting; format: cell-based
# Method in brief: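 HSD11B1-stably transfected HEK-293 cells grown to 80% confluence, then given serum-free medium with 22 nM ³H-cortisone and compound in 1% DMSO, 37 °C, 2 h. Medium sampled into anti-cortisol antibody/SPA bead mix, shaken to equilibrium, scintillation counted. Percent inhibition against high controls (no compound) and low controls (no cells).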
# Chain of 11-beta-hydroxysteroid dehydrogenase 1 (Homo sapiens) (P28845 whole entry, looked up): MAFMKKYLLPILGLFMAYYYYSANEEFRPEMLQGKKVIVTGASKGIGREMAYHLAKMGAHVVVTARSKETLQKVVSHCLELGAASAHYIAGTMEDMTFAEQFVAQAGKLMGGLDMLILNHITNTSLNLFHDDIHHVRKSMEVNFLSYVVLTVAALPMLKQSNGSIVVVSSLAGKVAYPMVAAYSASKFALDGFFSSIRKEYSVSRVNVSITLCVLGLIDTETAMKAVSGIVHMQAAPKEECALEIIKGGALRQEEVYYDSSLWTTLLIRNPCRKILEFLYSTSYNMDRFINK
inhibition [1],inhibition [2],half-life [3] [h],inhibition [4] [%],Compound
inactive,inactive,,,O=C(NCc1cccs1)C12CC3CC(CC(C3)C1)C2
inactive,inactive,,,O=C(NCCc1ccccn1)C12CC3CC(CC(C3)C1)C2
inactive,inactive,,,CN(Cc1ccnn1C)C(=O)C12CC3CC(CC(C3)C1)C2
inactive,inactive,,,CN(CCc1cccs1)C(=O)C12CC3CC(CC(C3)C1)C2
inactive,inactive,1,,CN(Cc1cccn1C)C(=O)C12CC3CC(CC(C3)C1)C2
inactive,inactive,,,CN(Cc1cccc(N)c1)C(=O)C12CC3CC(CC(C3)C1)C2
inactive,inactive,,,Cc1ccc(C2(C(=O)N(C)Cc3cccs3)CC2)cc1
inactive,inactive,,,CN(Cc1cccn1C)C(=O)CC12CC3CC(CC(C3)C1)C2
inactive,inactive,,,Cc1csc(CN(C)C(=O)C23CC4CC(CC(C4)C2)C3)c1
inactive,inactive,,,CN(Cc1cccnc1)C(=O)CC12CC3CC(CC(C3)C1)C2
inactive,inactive,,,CN(Cc1ccc(Cl)s1)C(=O)C12CC3CC(CC(C3)C1)C2
inactive,inactive,,,CC(=O)Nc1cccc(CN(C)C(=O)C23CC4CC(CC(C4)C2)C3)c1
inactive,inactive,,,CN(Cc1ccsc1)C(=O)CC12CC3CC(CC(C3)C1)C2
inactive,inactive,,,Cn1cccc1CNC(=O)C12CC3CC(CC(C3)C1)C2
inactive,inactive,1,,CN(Cc1cccs1)C(=O)C12CC3CC(CC(C3)C1)C2
inactive,inactive,,,CN(Cc1cccnc1)C(=O)C12CC3CC(CC(C3)C1)C2
inactive,inactive,,,O=C(CC12CC3CC(CC(C3)C1)C2)NCc1cccs1
inactive,inactive,,,CN(Cc1cccs1)C(=O)C1(c2ccc(Cl)cc2)CC1
inactive,inactive,,,O=C(NCc1ccco1)C12CC3CC(CC(C3)C1)C2
inactive,inactive,,,CN(Cc1cccs1)C(=O)CC12CC3CC(CC(C3)C1)C2
inactive,inactive,,,Cc1cccc(CN(C)C(=O)C23CC4CC(CC(C4)C2)C3)n1

inhibition [1],inhibition [2],half-life [3] [h],inhibition [4] [%],Compound
inactive,inactive,,,Cc1cccc(CN(C)C(=O)C23CC4CC(CC(C4)C2)C3)c1
inactive,inactive,,,CN(Cc1cccs1)C(=O)C1(C)CCCCC1
inactive,inactive,,,O=C(NCCc1cccnc1)C12CC3CC(CC(C3)C1)C2
inactive,inactive,,,O=C(NCc1ccccn1)C12CC3CC(CC(C3)C1)C2
inactive,inactive,,,Cc1csc(CN(C)C(=O)C23CC4CC(CC(C4)C2)C3)n1
inactive,inactive,,,CN(Cc1cccs1)C(=O)C1(c2ccc(Cl)cc2)CCC1
inactive,inactive,,26,CN(Cc1ccccn1)C(=O)CC12CC3CC(CC(C3)C1)C2
inactive,inactive,,,O=C(NCCc1cccs1)C12CC3CC(CC(C3)C1)C2
inactive,inactive,,,Cc1ccsc1CN(C)C(=O)C12CC3CC(CC(C3)C1)C2
inactive,inactive,,,Cc1csc(CNC(=O)C23CC4CC(CC(C4)C2)C3)c1
inactive,inactive,,,CN(Cc1nccn1C)C(=O)C12CC3CC(CC(C3)C1)C2
inactive,inactive,,,CN(Cc1sccc1N)C(=O)C12CC3CC(CC(C3)C1)C2
inactive,inactive,,,CN(Cc1cccc(Cl)c1)C(=O)C12CC3CC(CC(C3)C1)C2
inactive,inactive,,,O=C(NCc1cccnc1)C12CC3CC(CC(C3)C1)C2
inactive,inactive,,,CN(Cc1cccs1)C(=O)C12CC3CC(CC1C3)C2
inactive,inactive,,,CN(Cc1cccs1)C(=O)C1(c2ccc(Cl)cc2)CCCC1
inactive,inactive,,,CN(CCc1ccccn1)C(=O)C12CC3CC(CC(C3)C1)C2
inactive,inactive,,,CN(Cc1ccsc1)C(=O)C12CC3CC(CC(C3)C1)C2
inactive,inactive,,,CN(Cc1ccco1)C(=O)C12CC3CC(CC(C3)C1)C2
inactive,inactive,,,Cc1ccc(CN(C)C(=O)C23CC4CC(CC(C4)C2)C3)s1
inactive,inactive,,,Cn1cccc1CNC(=O)CC12CC3CC(CC(C3)C1)C2
